These results are taken from ChEMBL document CHEMBL1139420, “Antibacterial profile against drug-resistant Staphylococcus epidermidis clinical strain and structure-activity relationship studies of 1H-pyrazolo[3,4-b]pyridine and thieno[2,3-b]pyridine derivatives” (Bioorg Med Chem, 2008).

The subject of one series is Pseudomonas aeruginosa. Briefly: Antibacterial activity against drug-resistant Pseudomonas aeruginosa clinical isolate assessed as inhibition zone diameter after 24 hrs by antibacterial susceptibility test. The series is classed as functional, organism-based.
In a further series the test system is Enterobacter cloacae. Briefly: Antibacterial activity against drug-resistant Enterobacter cloacae clinical isolate assessed as inhibition zone diameter after 24 hrs by antibacterial susceptibility test. The class given is functional, organism-based.
The subject of another series is Klebsiella pneumoniae. Briefly: Antibacterial activity against drug-resistant Klebsiella pneumoniae clinical isolate assessed as inhibition zone diameter after 24 hrs by antibacterial susceptibility test. The class given is functional, organism-based.
The subject of a further series is Serratia marcescens. Kind of series: Antibacterial activity against drug-resistant Serratia marcescens clinical isolate assessed as inhibition zone diameter after 24 hrs by antibacterial susceptibility test. The class given is functional, organism-based.
Series [1] in a line: Cytotoxicity against human PBMC assessed as cell viability at 700 uM after 3 to 5 days by XTT method. The series is classed as cell-based. As to conditions: PBMC (peripheral blood mononuclear cells), read-out: Activity. The gist of the method: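 Human PBMCs from healthy donors isolated by density gradient from buffy coats, kept in RPMI 1640 with 10% heat-inactivated FBS, penicillin, streptomycin, 2 mM glutamine, 10 mM Hepes; stimulated 2–3 days with 5 µg/mL PHA, then kept with 5 U/mL IL-2. Compound at 700 µM, 5% CO2, 37 °C; XTT added, OD 450 nm after 2 h; duplicate, at least three times.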
(In general: Tetrazolium assays rely on reduction of a dye to a coloured formazan, in cell work by metabolically active cells.)

Another series has as its system Escherichia coli. Briefly: Antibacterial activity against drug-resistant Escherichia coli clinical isolate assessed as inhibition zone diameter after 24 hrs by antibacterial susceptibility test. The series is classed as functional, organism-based.
Series [2] has as its system Staphylococcus epidermidis. Kind of series: Antibacterial activity against drug-resistant Staphylococcus epidermidis clinical isolate assessed as inhibition zone diameter after 24 hrs by antibacterial susceptibility test. The series is classed as functional.
In another series the test system is Enterococcus faecalis. Kind of series: Antibacterial activity against drug-resistant Enterococcus faecalis clinical isolate assessed as inhibition zone diameter after 24 hrs by antibacterial susceptibility test. The class given is functional, organism-based.
Series [3] deals with Acinetobacter calcoaceticus. Kind of series: Antibacterial activity against drug-resistant Acinetobacter calcoaceticus clinical isolate assessed as inhibition zone diameter after 24 hrs by antibacterial susceptibility test. The series is classed as functional, organism-based.
The test system of the next series is Proteus mirabilis. Kind of series: Antibacterial activity against drug-resistant Proteus mirabilis clinical isolate assessed as inhibition zone diameter after 24 hrs by antibacterial susceptibility test. The series is classed as functional, organism-based.

The structures appear in SMILES notation. Active and inactive are the calls of the source. The calls are words filed in the database; no cut-off is given here.

As for `O=C(O)c1cnc2sccc2c1Nc1ccc(Br)cc1`, the outcome in the series on Pseudomonas aeruginosa, in the series on Enterobacter cloacae, in the series on Klebsiella pneumoniae, with Serratia marcescens, in the series on Escherichia coli and in the series with Enterococcus faecalis was inactive. Further, the outcome (in series [3]; in the series with Proteus mirabilis) was inactive. Further, the viability at 700 µM in series [1] amounted to 100%. Also, the “inhibition zone (IZ)” value in [2] is recorded as 0 mm.
Take `O=C(O)c1cnc2c(cnn2-c2ccccc2)c1Nc1ccc(Cl)cc1`: the result in the series with Pseudomonas aeruginosa, with Enterobacter cloacae, in the series on Klebsiella pneumoniae, in the series with Serratia marcescens, with Escherichia coli and in the series on Enterococcus faecalis was inactive. Moreover, the result (in [3]; in the series with Proteus mirabilis) was inactive. The viability at 700 µM in [1] worked out at 100%. The “inhibition zone (IZ)” value in series [2] came out at 0 mm.
For `O=C(O)c1cnc2c(cnn2-c2ccccc2)c1Nc1cccc([N+](=O)[O-])c1`, the result in the series on Pseudomonas aeruginosa, with Enterobacter cloacae, in the series with Klebsiella pneumoniae, in the series with Serratia marcescens, in the series on Escherichia coli and in the series on Enterococcus faecalis was inactive. The result (in series [3]; in the series with Proteus mirabilis) was inactive. Besides, the viability at 700 µM in [1] turned out to be 100%. The “inhibition zone (IZ)” value in series [2] worked out at 12 mm.
In the case of `Cc1ccc(Nc2c(C(=O)O)cnc3c2cnn3-c2ccccc2)cc1`, the outcome with Pseudomonas aeruginosa, with Enterobacter cloacae, in the series with Klebsiella pneumoniae, with Serratia marcescens, in the series with Escherichia coli and in the series with Enterococcus faecalis was inactive. Also, the outcome (in [3]; in the series on Proteus mirabilis) was inactive. The viability at 700 µM in series [1] amounted to 100%. The “inhibition zone (IZ)” value in series [2] was determined as 0 mm.
Consider `O=C(O)c1cnc2c(cnn2-c2ccccc2)c1Nc1ccc([N+](=O)[O-])cc1`, for which the outcome in the series with Pseudomonas aeruginosa, in the series with Enterobacter cloacae, in the series on Klebsiella pneumoniae, in the series on Serratia marcescens, in the series on Escherichia coli and in the series on Enterococcus faecalis was inactive. Further, the outcome (in series [3]; with Proteus mirabilis) was inactive. For the same compound, the viability at 700 µM in [1] was 88%. For the same compound, in series [2], the “inhibition zone (IZ)” value turned out to be 0 mm.
`COc1ccc(Nc2c(C(=O)O)cnc3sccc23)cc1`: the result in the series with Pseudomonas aeruginosa, in the series with Enterobacter cloacae, with Klebsiella pneumoniae, with Serratia marcescens, in the series with Escherichia coli and with Enterococcus faecalis was inactive. Further, the result (in [3]; in the series on Proteus mirabilis) was inactive. Besides, the viability at 700 µM in series [1] turned out to be 100%. Also, the “inhibition zone (IZ)” value in [2] stood at 0 mm.
Turning to `COc1ccc(Nc2c(C(=O)O)cnc3c2cnn3-c2ccccc2)cc1`, the result with Pseudomonas aeruginosa, in the series on Enterobacter cloacae, in the series with Klebsiella pneumoniae, in the series with Serratia marcescens, with Escherichia coli and with Enterococcus faecalis was inactive. Also, the result (in [3]; with Proteus mirabilis) was inactive. Moreover, the viability at 700 µM in series [1] is 100%. Besides, in series [2], the “inhibition zone (IZ)” value is recorded as 0 mm.
On to `Cc1ccc(Nc2c(C(=O)O)cnc3sccc23)cc1`, for which the result in the series with Pseudomonas aeruginosa, in the series on Enterobacter cloacae, in the series on Klebsiella pneumoniae, in the series with Serratia marcescens, in the series with Escherichia coli and in the series on Enterococcus faecalis was inactive. For the same compound, the outcome (in series [3]; with Proteus mirabilis) was inactive. The viability at 700 µM in series [1] turned out to be 100%. In series [2], the “inhibition zone (IZ)” value amounted to 0 mm.
For `O=C(O)c1cnc2sccc2c1Nc1cccc([N+](=O)[O-])c1`, the result in the series with Pseudomonas aeruginosa, with Enterobacter cloacae, with Klebsiella pneumoniae, in the series with Serratia marcescens, in the series on Escherichia coli and in the series with Enterococcus faecalis was inactive. The result (in [3]; with Proteus mirabilis) was inactive. In addition, the viability at 700 µM in series [1] was found to be 100%. The “inhibition zone (IZ)” value in [2] is reported as 0 mm.
Take `Cc1cccc(Nc2c(C(=O)O)cnc3sccc23)c1`: the result in the series on Pseudomonas aeruginosa, in the series on Enterobacter cloacae, in the series on Klebsiella pneumoniae, with Serratia marcescens, with Escherichia coli and with Enterococcus faecalis was inactive. Further, the outcome (in series [3]; with Proteus mirabilis) was inactive. For the same compound, the viability at 700 µM in series [1] is 100%. Further, the “inhibition zone (IZ)” value in series [2] is 0 mm.
As to `CN[C@H](CC(C)C)C(=O)N[C@H]1C(=O)N[C@@H](CC(N)=O)C(=O)N[C@H]2C(=O)N[C@H]3C(=O)N[C@H](C(=O)N[C@H](C(=O)O)c4cc(O)cc(O)c4-c4cc3ccc4O)[C@H](O)c3ccc(c(Cl)c3)Oc3cc2cc(c3O[C@@H]2O[C@H](CO)[C@@H](O)[C@H](O)[C@H]2O[C@H]2C[C@](C)(N)[C@H](O)[C@H](C)O2)Oc2ccc(cc2Cl)[C@H]1O` [VANCOMYCIN], the “inhibition zone (IZ)” value in series [2] was 15 mm.
Take `O=C(O)c1cnc2c(cnn2-c2ccccc2)c1Nc1ccc(Br)cc1`: the result in the series with Pseudomonas aeruginosa, in the series on Enterobacter cloacae, in the series with Klebsiella pneumoniae, in the series with Serratia marcescens, in the series with Escherichia coli and in the series with Enterococcus faecalis was inactive. Also, the result (in series [3]; in the series on Proteus mirabilis) was inactive. The viability at 700 µM in series [1] was 92%. In series [2], the “inhibition zone (IZ)” value amounted to 10 mm.
For `O=C(O)c1cnc2sccc2c1Nc1ccc(Cl)cc1`, the outcome in the series on Pseudomonas aeruginosa, in the series on Enterobacter cloacae, in the series on Klebsiella pneumoniae, with Serratia marcescens, in the series on Escherichia coli and in the series on Enterococcus faecalis was inactive. In addition, the result (in series [3]; in the series on Proteus mirabilis) was inactive. Moreover, the viability at 700 µM in [1] is 100%. In series [2], the “inhibition zone (IZ)” value was found to be 0 mm.
For the compound `O=C(O)c1cnc2sccc2c1Nc1ccc([N+](=O)[O-])cc1`, the outcome in the series on Pseudomonas aeruginosa, in the series with Enterobacter cloacae, in the series on Klebsiella pneumoniae, with Serratia marcescens, in the series on Escherichia coli and in the series on Enterococcus faecalis was inactive. Also, the outcome (in series [3]; in the series on Proteus mirabilis) was inactive. In addition, the viability at 700 µM in [1] amounted to 100%. Moreover, the “inhibition zone (IZ)” value in series [2] was 0 mm.
For the compound `O=C(O)c1cnc2sccc2c1Nc1cccc(Cl)c1`, the outcome in the series on Pseudomonas aeruginosa, in the series with Enterobacter cloacae, with Klebsiella pneumoniae, with Serratia marcescens, in the series with Escherichia coli and with Enterococcus faecalis was inactive. The outcome (in series [3]; in the series on Proteus mirabilis) was inactive. Also, in series [1], the viability at 700 µM amounted to 100%. For the same compound, the “inhibition zone (IZ)” value in series [2] came out at 0 mm.
With `O=C(O)c1cnc2sccc2c1Nc1cccc(F)c1`, the result in the series with Pseudomonas aeruginosa, in the series on Enterobacter cloacae, with Klebsiella pneumoniae, in the series with Serratia marcescens, in the series on Escherichia coli and in the series with Enterococcus faecalis was inactive. The result (in series [3]; in the series on Proteus mirabilis) was inactive. Besides, the viability at 700 µM in series [1] amounted to 100%. Also, the “inhibition zone (IZ)” value in series [2] is on record as 0 mm.
In the case of `O=C(O)c1cnc2c(cnn2-c2ccccc2)c1Nc1ccccc1`, the outcome in the series with Pseudomonas aeruginosa, in the series with Enterobacter cloacae, in the series on Klebsiella pneumoniae, with Serratia marcescens, in the series with Escherichia coli and in the series with Enterococcus faecalis was inactive. The outcome (in [3]; in the series with Proteus mirabilis) was inactive. Further, in series [1], the viability at 700 µM was 91%. The “inhibition zone (IZ)” value in series [2] is given as 0 mm.
